The source of these data is ChEMBL document CHEMBL1138311, “Design and synthesis of novel and potent inhibitors of the type II transmembrane serine protease, matriptase, based upon the sunflower trypsin inhibitor-1” (J Med Chem, 2007).

Experiment [1] in a line: Selectivity for human matriptase over bovine thrombin. The gist of the method:
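Enzyme was preincubated with inhibitor before substrate addition. Matriptase substrate: t-Boc-Gln-Ala-Arg-AMC; thrombin substrate: N-tBoc-Leu-Arg-Arg-AMC. AMC release read at ex 360/em 480 nm over six to seven inhibitor concentrations. Ki from Dixon plots using two substrate concentrations.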

For experiment [2], the target named is Prothrombin (Bos taurus, UniProt P00735). The experiment in a line: (§1) Inhibition of bovine thrombin. The gist of the method:
(§2)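 Room-temperature fluorogenic assay in 100 mM Tris-HCl (pH 8.5) with 100 mg/mL BSA. Enzyme and inhibitor were preincubated, then N-tBoc-Leu-Arg-Arg-AMC substrate was added. Hydrolysis was followed by fluorescence (ex 360 nm, em 480 nm) at six to seven inhibitor concentrations. Ki was taken from Dixon plots of two data sets at different substrate concentrations.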

In experiment [3] the target is T1, Suppressor of tumorigenicity 14 protein (Homo sapiens, UniProt Q9Y5Y6).
T1 sequence (Q9Y5Y6 whole entry): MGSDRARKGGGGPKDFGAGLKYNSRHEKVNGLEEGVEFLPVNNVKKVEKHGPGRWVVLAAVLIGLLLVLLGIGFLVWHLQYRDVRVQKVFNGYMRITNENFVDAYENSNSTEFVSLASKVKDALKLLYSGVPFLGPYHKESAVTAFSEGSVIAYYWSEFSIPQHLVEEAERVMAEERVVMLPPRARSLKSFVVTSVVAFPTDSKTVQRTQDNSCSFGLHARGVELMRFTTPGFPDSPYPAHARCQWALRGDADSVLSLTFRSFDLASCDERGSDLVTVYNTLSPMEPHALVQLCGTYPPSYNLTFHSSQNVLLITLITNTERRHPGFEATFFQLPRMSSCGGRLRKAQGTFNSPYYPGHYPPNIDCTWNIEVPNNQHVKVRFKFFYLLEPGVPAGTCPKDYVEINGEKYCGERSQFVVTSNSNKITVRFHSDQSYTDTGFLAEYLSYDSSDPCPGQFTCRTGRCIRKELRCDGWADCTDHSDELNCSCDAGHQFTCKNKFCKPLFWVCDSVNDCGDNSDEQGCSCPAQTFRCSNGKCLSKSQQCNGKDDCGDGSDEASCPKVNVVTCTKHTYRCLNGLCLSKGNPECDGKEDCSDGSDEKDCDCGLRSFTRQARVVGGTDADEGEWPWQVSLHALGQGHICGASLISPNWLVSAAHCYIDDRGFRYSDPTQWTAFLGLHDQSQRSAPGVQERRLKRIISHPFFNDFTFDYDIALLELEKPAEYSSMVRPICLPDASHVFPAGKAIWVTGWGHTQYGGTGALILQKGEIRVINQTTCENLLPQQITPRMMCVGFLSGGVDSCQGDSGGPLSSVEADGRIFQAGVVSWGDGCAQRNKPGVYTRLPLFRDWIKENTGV
The experiment is described as follows: Inhibition of human matriptase. The gist of the method:
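Run at room temperature in 100 mM Tris-HCl (pH 8.5) with 100 mg/mL BSA. Enzyme and inhibitor were preincubated, then t-Boc-Gln-Ala-Arg-AMC was added and fluorescence read at ex 360 nm, em 480 nm over six to seven inhibitor concentrations. Ki came from Dixon plots at two substrate concentrations. A second format used purified matriptase with t-Boc-Gln-Ala-Arg-AFC in 100 mM Tris (pH 8.3) with BSA.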

For experiment [4], the target named is Prothrombin (Bos taurus) (UniProt P00735). Described as §1. The gist of the method: as §2

By Ki is commonly meant a measure of affinity in units of concentration, obtained from inhibition or displacement. A higher Ki goes with lower affinity.

Activity calls are given as the source filed them. The rule behind the calls is not given here.

For `CC[C@H](C)[C@@H]1NC(=O)[C@@H]2CCCN2C(=O)[C@@H]2CCCN2C(=O)[C@H]([C@@H](C)CC)NC(=O)[C@H](CO)NC(=O)[C@H](CCCCN)NC(=O)[C@H]([C@@H](C)O)NC(=O)[C@@H]2CSSC[C@H](NC1=O)C(=O)N[C@@H](Cc1c(F)c(F)c(F)c(F)c1F)C(=O)N1CCC[C@@H]1C(=O)N[C@@H](CC(=O)O)C(=O)NCC(=O)N[C@@H](CCCNC(=N)N)C(=O)N2`, the Ratio Ki in experiment [1] stood at 37.8. This molecule registered a Ki in experiment [2] of 33.6 µM.

As for `CC[C@H](C)[C@@H]1NC(=O)[C@@H]2CCCN2C(=O)[C@@H]2CCCN2C(=O)[C@H]([C@@H](C)CC)NC(=O)[C@H](CO)NC(=O)[C@H](CCCCN)NC(=O)[C@H]([C@@H](C)O)NC(=O)[C@@H]2CSSC[C@H](NC1=O)C(=O)N[C@@H](Cc1ccccc1)C(=O)N1CCC[C@@H]1C(=O)N[C@@H](CC(=O)O)C(=O)NCC(=O)N[C@@H](CCCNC(=N)N)C(=O)N2`, the Ratio Ki in experiment [1] is 50.

With `CC[C@H](C)[C@@H]1NC(=O)[C@@H]2CCCN2C(=O)[C@@H]2CCCN2C(=O)[C@H]([C@@H](C)CC)NC(=O)[C@H](CO)NC(=O)[C@H](CCCCN)NC(=O)[C@H]([C@@H](C)O)NC(=O)[C@@H]2CSCSC[C@H](NC1=O)C(=O)N[C@@H](Cc1ccccc1)C(=O)N1CCC[C@@H]1C(=O)N[C@@H](CC(=O)O)C(=O)NCC(=O)N[C@@H](CCCNC(=N)N)C(=O)N2`, the Ratio Ki in experiment [1] is 62.5. In addition, the Ki was found to be 0.16 µM in experiment [3] and 10 µM in experiment [2].

For `CC[C@H](C)[C@@H]1NC(=O)[C@@H]2CCCN2C(=O)[C@@H]2CCCN2C(=O)[C@H]([C@@H](C)CC)NC(=O)[C@H](CO)NC(=O)[C@H](CCCCN)NC(=O)[C@H]([C@@H](C)O)NC(=O)[C@@H]2CSSC[C@H](NC1=O)C(=O)N[C@@H](Cc1ccccc1)C(=O)N1CCC[C@@H]1C(=O)N[C@@H](CC(=O)O)C(=O)NCC(=O)N[C@@H](CCCCNC(=N)N)C(=O)N2`, in experiment [1], the Ratio Ki stood at 8.9. This molecule displayed a Ki in experiment [2] of 7.63 µM.

For the molecule `CC[C@H](C)[C@@H]1NC(=O)[C@@H]2CCCN2C(=O)[C@@H]2CCCN2C(=O)[C@H]([C@@H](C)CC)NC(=O)[C@H](CO)NC(=O)[C@H](CCCCCN)NC(=O)[C@H]([C@@H](C)O)NC(=O)[C@@H]2CSSC[C@H](NC1=O)C(=O)N[C@@H](Cc1ccccc1)C(=O)N1CCC[C@@H]1C(=O)N[C@@H](CC(=O)O)C(=O)NCC(=O)N[C@@H](CCCNC(=N)N)C(=O)N2`, the Ratio Ki in experiment [1] was found to be 1.6. The molecule further returned a Ki in experiment [2] of 45.6 µM.

For the molecule `CC[C@H](C)[C@@H]1NC(=O)[C@@H]2CCCN2C(=O)[C@@H]2CCCN2C(=O)[C@H]([C@@H](C)CC)NC(=O)[C@H](CO)NC(=O)[C@H](CCCNC(=N)N)NC(=O)[C@H]([C@@H](C)O)NC(=O)[C@@H]2CSSC[C@H](NC1=O)C(=O)N[C@@H](Cc1ccccc1)C(=O)N1CCC[C@@H]1C(=O)N[C@@H](CC(=O)O)C(=O)NCC(=O)N[C@@H](CCCNC(=N)N)C(=O)N2`, the Ratio Ki in experiment [1] came to 0.18. Further, the affinity in experiment [2], expressed as Ki, was 0.86 µM.

With `CC[C@H](C)[C@@H]1NC(=O)[C@@H]2CCCN2C(=O)[C@@H]2CCCN2C(=O)[C@H]([C@@H](C)CC)NC(=O)[C@H](CO)NC(=O)[C@H](CCCCN)NC(=O)[C@H]([C@@H](C)O)NC(=O)[C@@H]2CSSC[C@H](NC1=O)C(=O)N[C@@H](Cc1ccc(-c3ccccc3)cc1)C(=O)N1CCC[C@@H]1C(=O)N[C@@H](CC(=O)O)C(=O)NCC(=O)N[C@@H](CCCNC(=N)N)C(=O)N2`, the Ratio Ki in experiment [1] turned out to be 25.6. This molecule also returned a Ki in experiment [2] of 25.6 µM.

As to `CC[C@H](C)[C@@H]1NC(=O)[C@@H]2CCCN2C(=O)[C@@H]2CCCN2C(=O)[C@H]([C@@H](C)CC)NC(=O)[C@H](CO)NC(=O)[C@H](CCCCN)NC(=O)[C@H]([C@@H](C)O)NC(=O)[C@H](CO)NC(=O)[C@H](CCCNC(=N)N)NC(=O)CNC(=O)[C@H](CC(=O)O)NC(=O)[C@H]2CCCN2C(=O)[C@H](Cc2ccccc2)NC(=O)[C@H](CO)NC1=O`, the Ratio Ki in experiment [1] worked out at 0.38. For the same molecule, the Ki in experiment [2] came out at 40.4 µM.

On to `CC[C@H](C)[C@@H]1NC(=O)[C@@H]2CCCN2C(=O)[C@@H]2CCCN2C(=O)[C@H]([C@@H](C)CC)NC(=O)[C@H](CO)NC(=O)[C@H](CCCCN)NC(=O)[C@H]([C@@H](C)O)NC(=O)[C@@H]2CSSC[C@H](NC1=O)C(=O)N[C@@H](Cc1ccccc1)C(=O)N1CCC[C@@H]1C(=O)N[C@@H](CC(=O)O)C(=O)NCC(=O)N[C@@H](Cc1ccc(NC(=N)N)cc1)C(=O)N2`, for which the Ratio Ki in experiment [1] was found to be 1.8. The affinity in experiment [2], expressed as Ki, was 164 µM.

In the case of `CC[C@H](C)[C@@H]1NC(=O)[C@@H]2CCCN2C(=O)[C@@H]2CCCN2C(=O)[C@H]([C@@H](C)CC)NC(=O)[C@H](CO)NC(=O)[C@H](CCCCN)NC(=O)[C@H]([C@@H](C)O)NC(=O)[C@@H]2CSSC[C@H](NC1=O)C(=O)N[C@@H](Cc1ccc3ccccc3c1)C(=O)N1CCC[C@@H]1C(=O)N[C@@H](CC(=O)O)C(=O)NCC(=O)N[C@@H](CCCNC(=N)N)C(=O)N2`, the Ratio Ki in experiment [1] was determined as 36. Further, the affinity in experiment [2], expressed as Ki, was 16.3 µM.

Take `CC[C@H](C)[C@@H]1NC(=O)[C@@H]2CCCN2C(=O)[C@@H]2CCCN2C(=O)[C@H]([C@@H](C)CC)NC(=O)[C@H](CO)NC(=O)[C@H](CCCN)NC(=O)[C@H]([C@@H](C)O)NC(=O)[C@@H]2CSSC[C@H](NC1=O)C(=O)N[C@@H](Cc1ccccc1)C(=O)N1CCC[C@@H]1C(=O)N[C@@H](CC(=O)O)C(=O)NCC(=O)N[C@@H](CCCNC(=N)N)C(=O)N2`: the result in experiment [4] was inactive.

Consider `CC[C@H](C)[C@@H]1NC(=O)[C@@H]2CCCN2C(=O)[C@@H]2CCCN2C(=O)[C@H]([C@@H](C)CC)NC(=O)[C@H](CO)NC(=O)[C@H](CCCCN)NC(=O)[C@H]([C@@H](C)O)NC(=O)[C@@H]2CSSC[C@H](NC1=O)C(=O)N[C@@H](Cc1ccccc1)C(=O)N1CCC[C@@H]1C(=O)N[C@@H](CC(=O)O)C(=O)NCC(=O)N[C@@H](CCCNC(N)=O)C(=O)N2`, for which the Ratio Ki in experiment [1] came out at 37. In experiment [2], this molecule displayed a Ki of 827 µM.
